How the values were obtained:
A. baumannii NCTC 13420 = assay: Broth microdilution MIC/MBC, A. baumannii; type: cell-based, Acinetobacter baumannii
P. aeruginosa NCTC 13437 = assay: Broth microdilution MIC/MBC, P. aeruginosa; type: cell-based, Pseudomonas aeruginosa
In short: (§1)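 CLSI broth microdilution in cation-adjusted Mueller–Hinton broth. Log-phase cultures were diluted to 7.5 × 10^5 CFU/mL, then mixed 1:1 with 2-fold serial dilutions of gold complexes from DMSO or water stocks, in triplicate, and held 37 °C, 18 h, static. MIC: lowest concentration giving >90% inhibition by OD600 against medium-only and bacteria-only wells. […] E. coli ATCC 25922 quality control was checked each run with ciprofloxacin and […].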

E. cloacae NCTC 13405 = assay: Broth microdilution MIC/MBC, E. cloacae; type: cell-based, Enterobacter cloacae
In short: as §1

[1] = tested on: K. pneumoniae ATCC 700603; assay: Broth microdilution MIC/MBC, K. pneumoniae; type: cell-based, Klebsiella pneumoniae
In short: as §1

S. aureus JE2 (USA300) = assay: Broth microdilution MIC/MBC, S. aureus; type: cell-based, Staphylococcus aureus; conditions: value in parentheses
In short: as §1

E. faecium ATCC 700221 = assay: Broth microdilution MIC/MBC, E. faecium; type: cell-based, Enterococcus faecium
In short: as §1

E. coli ATCC 25922 = assay: Broth microdilution MIC/MBC, E. coli; type: cell-based, Escherichia coli
In short: as §1

all strains = assay: Broth microdilution, all strains taken together; type: cell-based; conditions: vs auranofin
Log P determination = conditions: n-octanol/water, Au by FAAS
[2] = value before the parentheses, two values = two repeats

In the case of `CC[PH](CC)(CC)[Au][S]c1ccc(N)cc1` [Compound 17, (4-Aminobenzenethiolato)(triethylphosphine) Gold(I)], the MIC A. baumannii NCTC 13420 (A. baumannii NCTC 13420; [2]) is reported as 18 µM, the MBC A. baumannii NCTC 13420 (A. baumannii NCTC 13420; value in parentheses) is reported as 18 µM and the MIC P. aeruginosa NCTC 13437 (P. aeruginosa NCTC 13437; [2]) is reported as 146 µM. It also gave an MBC P. aeruginosa NCTC 13437 (P. aeruginosa NCTC 13437; value in parentheses) of 146 µM, an MIC E. cloacae NCTC 13405 (E. cloacae NCTC 13405; [2]) of 36 µM and an MBC E. cloacae NCTC 13405 (E. cloacae NCTC 13405; value in parentheses) of 36 µM. The “MIC K. pneumoniae ATCC 700603” value [1, 2] was 36 µM, the “MBC K. pneumoniae ATCC 700603” value ([1]; value in parentheses) was 36 µM and the “fold enhancement of activity over auranofin, K. pneumoniae” value ([1]; vs auranofin) was 10. The “MBC S. aureus JE2 (USA300)” value (S. aureus JE2 (USA300)) was 0.07 µM, the “MIC E. faecium ATCC 700221” value (E. faecium ATCC 700221; [2]) was 0.02 µM and the “MBC E. faecium ATCC 700221” value (E. faecium ATCC 700221; value in parentheses) was 0.1 µM. For the same compound, the “fold enhancement of activity over auranofin, E. faecium” value (E. faecium ATCC 700221; vs auranofin) was “more than 7”, the MIC E. coli ATCC 25922 (E. coli ATCC 25922; [2]) was 9 µM and the MBC E. coli ATCC 25922 (E. coli ATCC 25922; value in parentheses) was 9 µM. For the same compound, the “fold enhancement of activity over auranofin, all strains” value (all strains) was “up to 10” and the “log P” value (Log P determination) was 1.36.
